Bioassay records from PubChem.
PDI turbidity: inhibitors of human protein disulfide isomerase. AID 588391. PDI insulin aggregation turbidity, A650, 90 min. 0.052% of 350,000 active. P07237. inhibition, % at 10 µM;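 active means mean inhibition across replicates of 30% or more, whatever share of single replicates reach that level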
ARNT TACC3 PPI: disrupts binding between human ARNT and TACC3; Q9Y6A5; inhibition, % at 9.99 µM; AlphaScreen His-ARNT PAS-B/GST-TACC3 binding, luminescence; TACC3 fragment carries E629A point mutation; 0.66% of 390,000 active;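 active means mean inhibition of replicates at least 50% and at least half of replicates each reaching 50%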;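 further: 0% = complete ARNT plus TACC3 wells and 100% = ARNT alone without TACC3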
FN deposition inh: fibronectin deposition inhibition | 0.086% of 350,000 active | AH1F fibroblasts, Alexa488-fibronectin deposition fluorescence, overnight | inhibition, % at 12.6 µM | AID 743247;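 active means mean inhibition across replicates of 30% or more, regardless of how many single replicates reach that level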;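 further: positive control wells lacked labelled fibronectin entirely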
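material = AH1F fibroblast monolayer depositing Alexa488-labelled fibronectin into matrix | amount = 10000 AH1F cells/well | buffer or medium = DMEM plus 2% serum, read in PBS | incubation = 1 h cell adhesion before compound, then overnight fibronectin incubation | detection = fluorescence at 485 nm excitation, 525 nm emission | evaluation = percent inhibition as loss of matrix-bound fibronectin fluorescence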
MLL AF4-AF9 inh: blocks AF4 peptide binding to human AF9; 0.47% of 350,000 active; P42568; inhibition, % at 10 µM; AlphaScreen, biotin-AF4 peptide binding to FLAG-AF9; AID 651704;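 active means every replicate reaching a set inhibition limit, whatever the replicate mean, cut at about 25% in these data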;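 further: 0% = plate neutral control median and 100% = total signal loss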
ERp5 inh: ERp5 (human) disulfide isomerase inhibition | Q15084 | ERp5 insulin aggregation, absorbance 650 nm, 90 min | inhibition, % at 9.99 µM | 0.05% of 350,000 active | AID 651711;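 active means mean replicate inhibition above about 25%, with every replicate also reaching it, limit read from the data, passing the limit was not always enough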
Target sequence (Q15084 whole entry, looked up): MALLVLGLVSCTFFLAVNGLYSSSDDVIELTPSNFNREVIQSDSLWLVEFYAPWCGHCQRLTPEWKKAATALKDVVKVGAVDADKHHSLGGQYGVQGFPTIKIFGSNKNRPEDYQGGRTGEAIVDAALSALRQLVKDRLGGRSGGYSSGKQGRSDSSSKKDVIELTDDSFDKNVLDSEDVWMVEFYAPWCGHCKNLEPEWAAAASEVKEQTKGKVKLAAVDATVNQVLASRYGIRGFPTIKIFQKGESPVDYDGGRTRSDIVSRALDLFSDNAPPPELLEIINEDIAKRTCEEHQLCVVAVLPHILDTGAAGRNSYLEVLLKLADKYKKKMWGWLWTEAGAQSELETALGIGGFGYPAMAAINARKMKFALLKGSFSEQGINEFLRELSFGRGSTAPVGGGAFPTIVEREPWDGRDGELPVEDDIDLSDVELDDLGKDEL
FGF22 binding: binders of recombinant human FGF22 by thermal shift; Q9HCT0; activity (Tm shift, normalised), % at 9.99 µM; 1.5% of 340,000 active; SYPRO orange fluorescence; percent of sucrose octasulfate shift, DMSO zero; AID 651658;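 active means mean Tm shift, scaled 0 neutral to 100 positive control, at about 1.3% or above, every replicate too, limit read from the data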
Active calls of the source: *; ? = inconclusive; · = no result shown. This is a sample that favours compounds with a hit; in the whole collection about 2.1% have one here.

SMILES	PDI turbidity	ARNT TACC3 PPI	FN deposition inh	MLL AF4-AF9 inh	ERp5 inh	FGF22 binding
CC(C)C(=O)NC(c1cccs1)c1cc([N+](=O)[O-])c2cccnc2c1O (stereo not given)	-1.7	59.8*	·	·	·	·
C[C@@H]1CN([C@H](C)CO)C(=O)Cc2cc(NS(=O)(=O)c3ccc(F)cc3)ccc2O[C@@H]1CN(C)S(=O)(=O)c1cn(C)cn1	·	-13.9	·	4.7	26.9*	-0.1
CC1CCC2C(=O)N(c3ccc(C(=O)Oc4cccc5cccnc45)cc3)C(=O)C2C1 (stereo not given)	1.2	48.7*	5.1	·	·	·
O=c1c(O[C@@H]2O[C@H](CO)[C@@H](O)[C@H](O)[C@H]2O)c(-c2ccc(O)cc2)oc2cc(O)cc(O)c12	37.1*	-1.4	·	·	·	·
CO[C@@H]1CN(C)C(=O)c2cc(NC(=O)c3ccc(F)cc3)ccc2OC[C@H](C)N(C(C)=O)C[C@H]1C	·	-10.0	9.8	-3.1	-6.8	-0.3
CC1CCc2c(C(=O)NCc3ccccn3)csc2C1 (stereo not given)	-4.1	-0.8	-8.4	2.7	-11.9	-0.5
CO[C@H]1CN(C)C(=O)c2cc(NC(=O)C3CC3)ccc2OC[C@@H](C)N(C(=O)CN2CCOCC2)C[C@H]1C	·	-2.7	-10.3	-1.3	2.5	-0.3
CO[C@H]1CN(C)C(=O)c2cc(NS(=O)(=O)c3ccccc3)ccc2OC[C@@H](C)N(Cc2ccccn2)C[C@H]1C	·	5.6	-4.7	0.4	0.8	0.1
COc1ccc2c3c([nH]c2c1)[C@@H](CO)N(C(=O)c1cnccn1)CC31CN(S(C)(=O)=O)C1	·	·	·	-7.7	-1.5	-0.3
CC(C)NC(=O)Nc1cccc2c1O[C@@H](CN(C)CC1CCCCC1)[C@H](C)CN([C@@H](C)CO)C2=O	·	·	·	3.4	18.9	-0.1
CC1=Nn2c(nnc2-c2ccccc2F)SC1	-8.2	2.7	-3.5	·	·	·
CCCC(=O)N1CCC2(CC1)CN(Cc1nccs1)[C@@H](CO)c1[nH]c3cc(OC)ccc3c12	·	·	·	-1.1	-7.8	-0.3
O=C(c1ccccc1)c1cccs1	-0.6	·	-1.5	-1.5	2.3	43.2*
COC(=O)c1ccc(N)cc1O	-18.6	·	·	·	·	·
Cc1ccc(OCC(=O)Nc2ccccc2F)cc1	-2.5	-4.9	-2.1	-2.5	2.9	0.0
COc1ccccc1-c1ccc2c(c1)O[C@H](CN(C)S(=O)(=O)c1ccc(F)cc1)[C@@H](C)CN([C@@H](C)CO)S2(=O)=O	·	-0.9	·	0.0	0.4	-0.1
CCN1CCN(S(=O)(=O)c2ccc(Cl)c(C(=O)NC3CCCC3)c2)CC1	-1.6	1.0	-4.5	-13.6	0.2	0.2
S=C(Nc1ccc2nccnc2c1)N1CCOCC1	6.5	45.7*	-2.0	-0.8	-6.6	-0.1
C[C@@H]1CCCCO[C@H](CN(C)S(C)(=O)=O)[C@H](C)CN([C@@H](C)CO)C(=O)c2cc(NC(=O)Nc3ccc(F)cc3)ccc2O1	·	-3.4	·	·	·	-0.4
CCCSc1ccc(C(=O)Nc2ccc(F)cc2F)cn1	-3.2	-30.6	-1.7	-5.6	-0.4	-0.2
CO[C@@H]1CN(C)C(=O)c2cc(NC(=O)C3CCCCC3)ccc2OC[C@@H](C)N(Cc2nccs2)C[C@@H]1C	·	2.6	-3.1	0.8	-6.6	-0.1
CS(=O)(=O)N1CCc2cc(S(=O)(=O)N3CCCCC3)ccc21	-3.9	-0.5	13.6	-2.2	-4.3	42.9*
Cc1csc(N/N=C/c2ccccn2)n1	0.9	59.0*	-5.9	6.9	4.9	·
CC(C)(C)OC(=O)NCc1ccc(CNC(=O)c2[nH]cnc2C(=O)Nc2ccccc2F)cc1	-0.2	·	-3.8	1.2	5.8	43.2*
CCn1nc(C)c(CCC(=O)O)c1C	-0.9	-9.0	-6.3	0.3	-1.3	42.9*
O=C(C1CCC(CNc2c(N3CCOCC3)c(=O)c2=O)CC1)N1CCN(c2ccccc2)CC1 (stereo not given)	2.9	-2.7	-0.1	40.4*	?	-0.1
C[C@@H]1CCCCO[C@@H](CN(C)Cc2ccc(C(=O)Nc3ccccc3N)cc2)[C@@H](C)CN([C@H](C)CO)C(=O)c2cc(NS(=O)(=O)c3cccs3)ccc2O1	·	·	·	0.0	70.1*	-0.4
